From ChEMBL document CHEMBL3351736, “A promising camptothecin derivative: Semisynthesis, antitumor activity and intestinal permeability” (Eur J Med Chem, 2014) come the findings set out here.

The subject of data set [1] is HeLa. The data set is described as follows: Cytotoxicity against human HeLa cells after 24 hrs by MTT assay. The class given is functional, cell-based. In short, it runs like this: (§1)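 Cells seeded at 25000 per well and held 24 h at 37 °C in 5% CO2. Medium was then renewed and compounds added at increasing concentrations (DMSO 0.1%, or water for topotecan) for 24 h. MTT solution (5 mg/mL) was added for 3 h at 37 °C, then absorbance read at 570 nm, corrected at 630 nm. IC50 in µM.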

Data set [2] has as its system A-375. The data set is described as follows: Cytotoxicity against human A375 cells after 24 hrs by MTT assay. It counts as functional, cell-based. As to conditions: A-375, 24 h. In short, it runs like this: as §1
(In general: Tetrazolium assays rely on reduction of a dye to a coloured formazan, in cell work by metabolically active cells.)

A further data set deals with Jurkat. In words: Cytotoxicity against human Jurkat cells after 24 hrs by MTT assay. The class given is functional, cell-based. In short, it runs like this: as §1
In data set [3] the test system is MDA-MB-231. The data set is described as follows: Cytotoxicity against human MDA-MB-231 cells after 24 hrs by MTT assay. The class given is functional, cell-based. To be noted: MDA-MB-231, 24 h. Summed up: as §1
Data set [4] has as its system A-375. The data set is described as follows: Induction of apoptosis in human A375 cells assessed as inhibition of DNA synthesis at 0.8 to 1.6 uM after 24 hrs by BrdU staining-based ELISA. It counts as functional, cell-based. In short, it runs like this: (§2)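 BrdU colorimetric cell proliferation ELISA. Cells seeded at 25,000 per well, compounds added 24 h after seeding and incubated 24 h. Cells fixed and the immunoassay run per kit. Absorbance read at 370-492 nm over 3 intervals of 5 min; absorbance difference proportional to BrdU incorporation. Mean of three separate experiments in triplicate, compared with untreated control.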

The test system of data set [5] is HeLa. The data set is described as follows: Induction of apoptosis in human HeLa cells assessed as inhibition of DNA synthesis at 0.8 to 1.6 uM after 24 hrs by BrdU staining-based ELISA. It counts as functional, cell-based. In short, it runs like this:
as §2
Background: Uptake of a labelled nucleoside into DNA is a usual measure of proliferation.

Data set [6] relates to MDA-MB-231. The data set is described as follows: Induction of apoptosis in human MDA-MB-231 cells assessed as inhibition of DNA synthesis at 0.8 to 1.6 uM after 24 hrs by BrdU staining-based ELISA. It counts as functional, cell-based. In short, it runs like this: as §2
Data set [7] relates to A-375. The data set is described as follows: Induction of apoptosis in human A375 cells assessed as inhibition of DNA synthesis after 24 hrs by BrdU staining-based ELISA. The class given is functional, cell-based. Summed up:
(§3)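 Cells seeded at 25,000/well; compounds added 24 h after seeding at a range of concentrations and incubated 24 h. Cells fixed, then colorimetric BrdU-incorporation ELISA. Absorbance read at 370-492 nm over 3 intervals of 5 min. Mean of three separate experiments with triplicate samples.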

Data set [8] deals with HeLa. In words: Induction of apoptosis in human HeLa cells assessed as inhibition of DNA synthesis after 24 hrs by BrdU staining-based ELISA. It counts as functional, cell-based. Summed up: as §3
The test system of data set [9] is MDA-MB-231. In words: Induction of apoptosis in human MDA-MB-231 cells assessed as inhibition of DNA synthesis after 24 hrs by BrdU staining-based ELISA. The class given is functional, cell-based. Summed up:
as §3

Data set [10] deals with A-375. The data set is described as follows: Induction of apoptosis in human A375 cells assessed as p53 phosphorylation at Ser15 by Western blotting analysis. It counts as functional, cell-based. Summed up: (§4)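 Cells treated 24 h. About 10^6 cells lysed on ice 15 min in Hepes pH 7.4/Triton X-100 buffer with phosphatase and protease inhibitors, then spun 13,000 × g. 30 µg protein run on 12% SDS-PAGE and blotted to nitrocellulose. Primary anti-phospho-p53 (Ser15) and anti-p53 at 1:1000 for 2 h at room temperature, then HRP secondary and ECL densitometry. Results referred to untreated control.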
Background: In western blotting, separated proteins are transferred to a membrane and probed.

Data set [11] has as its system HeLa. In words: Induction of apoptosis in human HeLa cells assessed as p53 phosphorylation at Ser15 by Western blotting analysis. The class given is functional, cell-based. Summed up: as §4
The subject of data set [12] is MDA-MB-231. In words: Induction of apoptosis in human MDA-MB-231 cells assessed as p53 phosphorylation at Ser15 by Western blotting analysis. It counts as functional, cell-based. Summed up: as §4
Data set [13] in a line: Cytotoxicity against human Caco2 cells after 24 hrs by MTT assay. The class given is functional, cell-based. To be noted: Caco-2, 24 h.
Data set [14] concerns Caco-2. The data set is described as follows: Induction of apoptosis in human Caco2 cells assessed as vital cells at 0.05 uM after 24 hrs by Annexin V/propidium iodide staining-based flow cytometric analysis (reference value: 96.67 +/- 1.02%). The class given is functional.
For data set [15], the system named is Caco-2. The data set is described as follows: Induction of apoptosis in human Caco2 cells assessed as vital cells at 0.5 uM after 24 hrs by Annexin V/propidium iodide staining-based flow cytometric analysis (reference value: 96.67 +/- 1.02%). It counts as functional.
Data set [16] relates to Caco-2. The data set is described as follows: Induction of apoptosis in human Caco2 cells assessed as vital cells at 0.05 uM after 48 hrs by Annexin V/propidium iodide staining-based flow cytometric analysis (reference value: 96.67 +/- 1.02%). The class given is functional.
The subject of data set [17] is Caco-2. In words: Induction of apoptosis in human Caco2 cells assessed as vital cells at 0.5 uM after 48 hrs by Annexin V/propidium iodide staining-based flow cytometric analysis (reference value: 96.67 +/- 1.02%). It counts as functional.
Data set [18] has as its system Caco-2. In words: Induction of apoptosis in human Caco2 cells assessed as early apoptotic cells at 0.05 uM after 24 hrs by Annexin V/propidium iodide staining-based flow cytometric analysis (reference value: 0.72 +/- 0.03%). It counts as functional.
Data set [19] has as its system Caco-2. The data set is described as follows: Induction of apoptosis in human Caco2 cells assessed as early apoptotic cells at 0.5 uM after 24 hrs by Annexin V/propidium iodide staining-based flow cytometric analysis (reference value: 0.72 +/- 0.03%). It counts as functional.
Data set [20] has as its system Caco-2. The data set is described as follows: Induction of apoptosis in human Caco2 cells assessed as early apoptotic cells at 0.05 uM after 48 hrs by Annexin V/propidium iodide staining-based flow cytometric analysis (reference value: 0.72 +/- 0.03%). The class given is functional.
The test system of data set [21] is Caco-2. In words: Induction of apoptosis in human Caco2 cells assessed as early apoptotic cells at 0.5 uM after 48 hrs by Annexin V/propidium iodide staining-based flow cytometric analysis (reference value: 0.72 +/- 0.03%). The class given is functional.
Data set [22] deals with Caco-2. The data set is described as follows: Induction of apoptosis in human Caco2 cells assessed as late apoptotic cells at 0.05 uM after 24 hrs by Annexin V/propidium iodide staining-based flow cytometric analysis (reference value: 2.20 +/- 0.77%). The class given is functional.
Data set [23] has as its system Caco-2. The data set is described as follows: Induction of apoptosis in human Caco2 cells assessed as late apoptotic cells at 0.5 uM after 24 hrs by Annexin V/propidium iodide staining-based flow cytometric analysis (reference value: 2.20 +/- 0.77%). It counts as functional.
The subject of data set [24] is Caco-2. In words: Induction of apoptosis in human Caco2 cells assessed as late apoptotic cells at 0.05 uM after 48 hrs by Annexin V/propidium iodide staining-based flow cytometric analysis (reference value: 2.20 +/- 0.77%). The class given is functional.
Data set [25] relates to Caco-2. In words: Induction of apoptosis in human Caco2 cells assessed as late apoptotic cells at 0.5 uM after 48 hrs by Annexin V/propidium iodide staining-based flow cytometric analysis (reference value: 2.20 +/- 0.77%). The class given is functional.
In data set [26] the test system is Caco-2. The data set is described as follows: Induction of apoptosis in human Caco2 cells assessed as necrotic cells at 0.05 uM after 24 hrs by Annexin V/propidium iodide staining-based flow cytometric analysis (reference value: 0.41 +/- 0.02%). It counts as functional.
In data set [27] the test system is Caco-2. In words: Induction of apoptosis in human Caco2 cells assessed as necrotic cells at 0.5 uM after 24 hrs by Annexin V/propidium iodide staining-based flow cytometric analysis (reference value: 0.41 +/- 0.02%). It counts as functional.
The subject of data set [28] is Caco-2. In words: Induction of apoptosis in human Caco2 cells assessed as necrotic cells at 0.05 uM after 48 hrs by Annexin V/propidium iodide staining-based flow cytometric analysis (reference value: 0.41 +/- 0.02%). It counts as functional.
In data set [29] the test system is Caco-2. The data set is described as follows: Induction of apoptosis in human Caco2 cells assessed as necrotic cells at 0.5 uM after 48 hrs by Annexin V/propidium iodide staining-based flow cytometric analysis (reference value: 0.41 +/- 0.02%). The class given is functional.
Data set [30] in a line: Effective permeability from apical to basolateral side in human Caco2 cells at 50 uM after 15 to 90 mins by HPLC analysis. It counts as ADME, cell-based. To be noted: Caco-2, read-out: Peff. Summed up:
(§5)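 Caco-2 monolayers grown 19-22 days on polycarbonate transwell inserts (4.2 cm², 0.4 µm pore) at 37 °C, 5% CO2; TEER checked before and after each run. Compound added to donor side at 37 °C, 50 rpm. Receiver sampled at 15, 30, 60 and 90 min; donor sampled at start and end. HPLC analysis. Sodium azide, when used, placed on both sides. Three independent experiments.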

Data set [31] is described as follows: Permeability from apical to basolateral side in human Caco2 cells at 5 to 50 uM after 15 to 90 mins by HPLC analysis. The class given is ADME, cell-based. To be noted: caco-2, 50 µM. Summed up:
as §5

Data set [32] is described as follows: Permeability from basolateral to apical side in human Caco2 cells at 5 to 50 uM after 15 to 90 mins by HPLC analysis. It counts as ADME, cell-based. To be noted: caco-2, 50 µM. Summed up:
as §5

The nature of data set [33]: Effective permeability in Wistar rat small intestine at 50 uM measured after 5 mins in every 5 min interval up to 30 mins. The class given is ADME, tissue-based. As to conditions: not told, read-out: Peff. In short, it runs like this: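 In situ intestinal perfusion in male Wistar rats fasted 2 h with water allowed. Anaesthesia with diazepam (1.67 mg/kg), ketamine (50 mg/kg) and atropine (1 mg/kg); animals kept at 37 °C. Perfusate sampled every 5 min from 5 to 30 min; absorption rate constant and Peff derived.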

The next data set has as its system Small intestine. In words: Effective permeability in Wistar rat small intestine assessed as absorption rate coefficient at 50 uM measured after 5 mins in every 5 min interval up to 30 mins. It counts as ADME, tissue-based. Summed up: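 Male Wistar rats fasted 2 h with water available, then anaesthetised with diazepam (1.67 mg/kg), ketamine (50 mg/kg) and atropine (1 mg/kg) and kept at 37°C on a heated surface. In situ intestinal perfusion. Perfusate sampled from 5 min at 5 min intervals up to 30 min. Absorption rate constant (Ka) and Peff derived.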

Molecules are shown by their SMILES. Calls of active or inactive are those of the source. The calls are words filed in the database; no cut-off is given here.

For the compound `CC[C@@]1(O)C(=O)OCc2c1cc1n(c2=O)Cc2cc3c([N+](=O)[O-])cccc3nc2-1` [RUBITECAN], the concentration for half-maximal inhibition (IC50) – broadly, the concentration that inhibits the measured activity by half – in the data set on HeLa [1] was 343 nM; with A-375 [2], 138 nM; with Jurkat, 128 nM; with MDA-MB-231 [3], 479 nM. For the same compound, the outcome in the data set on A-375 [4], in the data set with HeLa [5], with MDA-MB-231 [6], with A-375 [10] and in the data set with MDA-MB-231 [12] was Active. In addition, the inhibition entry with A-375 [7], in the data set with HeLa [8] and in the data set with MDA-MB-231 [9] was “Dose-dependent effect” in each case. The result with HeLa [11] was inactive.

With `CC[C@@]1(O)C(=O)OCc2c1cc1n(c2=O)Cc2cc3ccccc3nc2-1` [CAMPTOTHECIN], the IC50 with HeLa [1] was 420 nM; in [13] it was 131 nM; with A-375 [2] it was 187 nM; in the data set with Jurkat, 110 nM; with MDA-MB-231 [3] it was 342 nM. Moreover, the Activity in the data set with Caco-2 [14] stood at 83.26%; in the data set with Caco-2 [15], 81.62%; in the data set with Caco-2 [16], 51.12%; in the data set with Caco-2 [17], 36.98%; in the data set on Caco-2 [18], 15.22%; in the data set on Caco-2 [19], 1.64%. Moreover, the Activity amounted to 3.18% in the data set with Caco-2 [20]; 4.1% in the data set on Caco-2 [21]; 1.4% in the data set on Caco-2 [22]; 13.7% in the data set with Caco-2 [23]; 41.38% in the data set with Caco-2 [24]; 56.16% in the data set with Caco-2 [25]. Also, the Activity turned out to be 0.12% in the data set on Caco-2 [26], 3.04% with Caco-2 [27], 4.32% with Caco-2 [28] and 2.76% in the data set on Caco-2 [29]. Besides, the result in the data set on A-375 [4], with HeLa [5], in the data set on MDA-MB-231 [6], with A-375 [10] and in the data set on MDA-MB-231 [12] was Active. Besides, the result in the data set with HeLa [11] was inactive. In [30], the Papp A→B at 50 µM came out at 7.88 ×10⁻⁶ cm/s. Besides, the permeability result in data set [31] and in data set [32] was “permeable” each time. Besides, the Papp at 5 min, 50 µM in data set [33] is 74.8 ×10⁻⁶ cm/s. Further, the Ka in the data set on Small intestine came out at 3.02 h⁻¹.
